Assay results taken from ChEMBL document CHEMBL1132342, “Novel hypotensive agents from Verbesina caracasana. 6. Synthesis and pharmacology of caracasandiamide” (1999).
“And” between values parts separate entries of the source, which are not always exact repeats. Equal entries are not always repeated.

Experiments:
Rattus norvegicus [1] = test: Change in systolic blood pressure after iv administration of 1600 ug/Kg in the presence of isoprenaline (agonist) in anesthetized rats; type: functional, Artery
Rattus norvegicus [2] = test: Change in systolic blood pressure after iv administration of 4.12 uM/Kg in anesthetized rats; type: functional, Artery
Outline: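 Doses were 4.12 µM/kg (two agents), guanethidine 25, clonidine 0.108, hexamethonium 12, reserpine 8, papaverine 5 and histamine […]. Peak changes in systolic BP or HR were recorded.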

Rattus norvegicus [3] = test: Change in systolic blood pressure after iv administration of 400 ug/Kg in the presence of noradrenaline (agonist) in anesthetized rats; type: functional, Artery
Outline: (§1)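 Anesthetized male Wistar rats, two groups of 8, received 400 or 1600 µg/kg iv. Before and after this dose, iv agonist challenges were given: noradrenaline 1 µg/kg, adrenaline, acetylcholine 2.50 µg/kg, or isoprenaline. Systolic/diastolic BP, heart rate and dP/dt responses were recorded before (control) and after dosing; significance was set at p < 0.05 versus control.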

Rattus norvegicus [4] = test: Change in diastolic blood pressure after iv administration of 200 ug/Kg in anesthetized rats; type: functional, Artery
Outline: (§2)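 Adult male Wistar rats under ip ethylurethane (10% w/v in saline, 1 mL/kg) with tracheal cannula and spontaneous breathing, kept at 37 °C. Arterial BP was recorded by femoral artery catheter; compound in saline (50 µL) was given via femoral vein at 50–3200 µg/kg, ratio 2.0. Peak change is given as mean ± SE, n = 12 (n = 7 at 3200 µg/kg).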

Rattus norvegicus [5] = test: Change in diastolic blood pressure after iv administration of 3200 ug/Kg in anesthetized rats; type: functional, Artery; outline: as §2
Rattus norvegicus [6] = test: Change in diastolic blood pressure after iv administration of 400 ug/Kg in anesthetized rats; type: functional, Artery; outline: as §2
Rattus norvegicus [7] = test: Change in systolic blood pressure after iv administration of 800 ug/Kg compound (treatment with hexamethonium (5 mg/Kg, iv)in anesthetized rats; type: functional, Artery
Outline: (§3)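 Anesthetized rats, n = 6 per group, received iv doses of 200–1600 µg/kg (ratio 2.0) either alone (control) or under pretreatment: continuous iv papaverine infusion 1 mg/kg/min, reserpine 5 mg/kg/day ip for 2 days, or hexamethonium 5 mg/kg iv. Peak changes in BP, heart rate and dP/dt recorded; means ± SE, p < 0.05 versus control.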

Rattus norvegicus [8] = test: Change in diastolic blood pressure after iv administration of 50 ug/Kg in anesthetized rats; type: functional, Artery; outline: as §2
Rattus norvegicus [9] = test: Change in diastolic blood pressure after iv administration of 800 ug/Kg compound (treatment with papaverine(1 mg/Kg/min, iv)in anesthetized rats; type: functional, Artery
Outline: (§4)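 In anesthetized male Wistar rats, responses to iv compound (200–1600 µg/kg, ratio 2.0) were measured alone and under three pretreatments: continuous iv papaverine infusion (1 mg/kg/min), ip reserpine (5 mg/kg/day for 2 days), or iv hexamethonium (5 mg/kg). Peak changes are given as mean ± SE, n = 6 per group; p < 0.05 versus control.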

Rattus norvegicus [10] = test: Change in diastolic blood pressure after iv administration of 100 ug/Kg in anesthetized rats; type: functional, Artery; outline: as §2
Rattus norvegicus [11] = test: Change in heart rate after iv administration of 1600 ug/kg compound (treatment with reserpine(5 mg/kg/day for 2 days, ip))in anesthetized rats; type: functional; outline: as §4
Rattus norvegicus [12] = test: Change in heart rate after iv administration of 1600 ug/Kg in anesthetized rats; type: functional; outline: as §2
Rattus norvegicus [13] = test: Change in heart rate after iv administration of 1600 ug/Kg in the presence of adrenaline (agonist) in anesthetized rats; type: functional
Outline: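 Urethane-anesthetized male Wistar rats (16 rats, two equal groups) received 400 or 1600 µg/kg compound iv. Cardiovascular responses to iv agonist boluses (noradrenaline 1 µg/kg, acetylcholine 2.50 µg/kg, adrenaline, isoprenaline) were measured before and after compound dosing. Peak responses are given as mean ± SE; p < 0.05 versus control mean.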

Rattus norvegicus [14] = test: Change in heart rate after iv administration of 400 ug/Kg in anesthetized rats; type: functional; outline: as §2
Rattus norvegicus [15] = test: Maximum rate of rise of the left ventricular isovolumetric pressure was measured after iv administration of 800 ug/Kg compound (treatment with papaverine(1 mg/Kg/min, iv)in anesthetized rats; type: functional, Heart left ventricle; outline: as §3
Rattus norvegicus [16] = test: Maximum rate of rise of the left ventricular isovolumetric pressure was measured after iv administration of 800 ug/Kg in anesthetized rats; type: functional, Heart left ventricle
Outline: (§5)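 Urethane-anesthetized (10% w/v, […] ip in saline) adult male Wistar rats, trachea cannulated, breathing spontaneously, 37 °C. Femoral artery catheter for blood pressure, femoral vein for dosing. Sequential iv doses 50–3200 µg/kg (ratio 2.0) in saline, each given after parameters returned to baseline. Peak changes recorded; means ± SE, n = 12 (n = 7 at 3200 µg/kg).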

Rattus norvegicus [17] = test: Maximum rate of rise of the left ventricular isovolumetric pressure after iv administration of 400 ug/Kg compound (treatment with hexamethonium (5 mg/Kg, iv)in anesthetized rats; type: functional, Heart left ventricle; outline: as §3
Rattus norvegicus [18] = test: Maximum rate of rise of the left ventricular isovolumetric pressure was measured after iv administration of 400 ug/Kg in the presence of acetylcholine (agonist) in anesthetized rats; type: functional, Heart left ventricle; outline: as §1
Rattus norvegicus [19] = test: Change in respiratory frequency after iv administration of 200 ug/Kg in anesthetized rats; type: functional
Outline: (§6)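 Male Wistar rats (299 ± 3 g) were anesthetized with ethylurethane ip, tracheally cannulated and breathing spontaneously, at 37 °C, and stabilized for 60 min. Doses of 50-3200 µg/kg (ratio 2.0) in saline were injected by femoral vein, 50 µL each. Recordings: femoral arterial BP, electromagnetic abdominal-aortic flow, SV from integrated pulsatile flow, polygraphic RF. Peak changes, mean ± SE, n = 12 (n = 7 at 3200).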

Rattus norvegicus [20] = test: Maximum rate of rise of the left ventricular isovolumetric pressure was measured after iv administration of 200 ug/Kg in anesthetized rats; type: functional, Heart left ventricle; outline: as §5
Rattus norvegicus [21] = test: Maximum rate of rise of the left ventricular isovolumetric pressure was measured after iv administration of 1600 ug/Kg in the presence of isoprenaline (agonist) in anesthetized rats; type: functional, Heart left ventricle; outline: as §1
Rattus norvegicus [22] = test: Maximum rate of rise of the left ventricular isovolumetric pressure was measured after iv administration of 1600 ug/Kg in the presence of noradrenaline (agonist) in anesthetized rats; type: functional, Heart left ventricle; outline: as §1
Rattus norvegicus [23] = test: Maximum rate of rise of the left ventricular isovolumetric pressure after iv administration of 800 ug/Kg compound (treatment with hexamethonium (5 mg/Kg, iv)in anesthetized rats; type: functional, Heart left ventricle; outline: as §3
Rattus norvegicus [24] = test: Change in stroke volume after iv administration of 1600 ug/Kg in anesthetized rats; type: functional; outline: as §6
Rattus norvegicus [25] = test: Change in stroke volume after iv administration of 3200 ug/Kg in anesthetized rats; type: functional; outline: as §6
Rattus norvegicus [26] = test: Change in stroke volume after iv administration of 50 ug/Kgg in anesthetized rats; type: functional; outline: as §6
Rattus norvegicus [27] = test: Change in respiratory frequency after iv administration of 50 ug/Kg in anesthetized rats; type: functional; outline: as §6

COc1ccc(C2C(c3ccc(OC)c(OC)c3)[C@H](C(=O)NCCCC/N=C(\N)NCC=C(C)C)[C@@H]2C(=O)NCCCC/N=C(\N)NCC=C(C)C)cc1OC (stereo partly drawn) [CARACASANDIAMIDE]
BP (Rattus norvegicus [1]): -43 mmHg
BP (Rattus norvegicus [2]): -43 mmHg
BP (Rattus norvegicus [3]): 31 mmHg
BP (Rattus norvegicus [4]): -13 mmHg
Change in BP (Rattus norvegicus [4]): -17%
BP (Rattus norvegicus [5]): -53 mmHg
Change in BP (Rattus norvegicus [5]): -68%
BP (Rattus norvegicus [6]): -17 mmHg
Change in BP (Rattus norvegicus [6]): -22%
BP (Rattus norvegicus [7]): -50 mmHg
BP (Rattus norvegicus [8]): 10 mmHg
Change in BP (Rattus norvegicus [8]): 13%
BP (Rattus norvegicus [9]): -16 mmHg
BP (Rattus norvegicus [10]): 10 mmHg
Change in BP (Rattus norvegicus [10]): 13%
Heart rate (Rattus norvegicus [11]): -14 beats min-1
Change in heart rate (Rattus norvegicus [12]): -8%
Heart rate (Rattus norvegicus [12]): -30 beats min-1
Heart rate (Rattus norvegicus [13]): 7 beats min-1
Change in heart rate (Rattus norvegicus [14]): -4%
Heart rate (Rattus norvegicus [14]): -16 beats min-1
dP/dt (Rattus norvegicus [15]): 2967 mmHg s-1
Change in dP/dt (Rattus norvegicus [16]): 54%
dP/dt (Rattus norvegicus [16]): 3282 mmHg s-1
dP/dt (Rattus norvegicus [17]): 3938 mmHg s-1
dP/dt (Rattus norvegicus [18]): -5820 mmHg s-1
Change in respiratory frequency (Rattus norvegicus [19]): 9 beats min-1 and 9%
Change in dP/dt (Rattus norvegicus [20]): 22%
dP/dt (Rattus norvegicus [20]): 1369 mmHg s-1
dP/dt (Rattus norvegicus [21]): 14552 mmHg s-1
dP/dt (Rattus norvegicus [22]): 2225 mmHg s-1
dP/dt (Rattus norvegicus [23]): 4965 mmHg s-1
Change in stroke volume (Rattus norvegicus [24]): -48%
Stroke volume (Rattus norvegicus [24]): -97 µL
Change in stroke volume (Rattus norvegicus [25]): -58%
Stroke volume (Rattus norvegicus [25]): -117 µL
Stroke volume (Rattus norvegicus [26]): 73 µL
Change in respiratory frequency (Rattus norvegicus [27]): 5 beats min-1 and 5%
